An excerpt weighted towards active compounds, which were near 3.6% of everything screened.
HSF1 inhib = HSF1 inhibition. NIH3T3-HGL HSE-luciferase, MG132-induced, luminescence 8 h; hits give low values. AID 2098. activity change, negative = inhibition, % at 7.5 µM (by protocol). actives 0.77% (n = 300,000);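 active = more than half of replicate wells show activity change below -50%, luminescence cut by over half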;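 note: luciferase reports HSF-1 transcriptional activity via heat shock element; 0% = median of DMSO wells and -100% = zero luminescence signal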
AHR act = activates the human aryl hydrocarbon receptor | actives 2.5% (n = 320,000) | activation, % at 5 µM | AHR-responsive luciferase reporter cells, luminescence | P35869 | AID 2796; in the data active = activation above about 47%;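 note: 0% = vehicle wells and 100% = reference agonist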
STAT3 activator = increases IL-6 driven STAT3 reporter signal | U3A cells, IL-6 STAT3-luciferase reporter, luminescence; 100% = signal with IL-6 EC80 alone | activation (% of control), % at 5.6 µM | actives 0.91% (n = 190,000) | AID 871;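 active = activation above the screen-wide mean of compound activation plus 3 SD, cut at about 130% in these data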;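 note: 0% = background luminescence of wells with medium and substrate only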
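Detection: reporter luminescence signal / Assay system: STAT1-lacking human U3A cells, STAT3 luciferase reporter / Incubation: compound pre-incubation 1 h before IL-6, then 6 h stimulation at 37 °C / Control set: IL-6-only high control / Read-out: % activation relative to IL-6 control / Probe or stimulus: Interleukin-6, 33 ng/mL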
PolyA inh = blocks polyadenylation in yeast reporter cells | S. cerevisiae SKY197-pL101 polyadenylation reporter, beta-gal luminescence; efflux-impaired pdr1/pdr3 knockout yeast; score 100 = 6 SD above DMSO | activity score, % at 12 µM | actives 0.02% (n = 300,000);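 active = lowest replicate activity score at least 50, where 100 means six control SD above control mean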;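 note: yeast exposed to compound for 9 h at 30 °C; higher score means more reporter readthrough which indicates perturbed polyadenylation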
Hsp70 activator = switches on Hsp70 transcription. HeLa Hsp70 promoter luciferase reporter, luminescence; scaled: vehicle 0, proteasome-inhibitor control 100%. actives 0.04% (n = 200,000). activation, % at 10 µM;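 active = activation above the mean across all tested compounds plus 3 SD, cutoff set per campaign, cut at about 5.5% in these data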;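 note: 100% = MG132 at 30 µM as the positive control and 0% = DMSO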
PERK inhibitor = blocks human PERK kinase; Q9NZJ5; CHO PERK-DD fusion, SEAP luminescence translation reporter; inhibition, % at 5.6 µM; actives 0.17% (n = 220,000); AID 1416;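 active = inhibition above the mean inhibition of all tested compounds plus 3 SD, set separately per screening campaign, cut at about 2.9% in these data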;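 note: PERK kinase domain activated by AP20187 dimerizer at 100 nM; 0% = DMSO with dimerizer and 100% = rapamycin at 8.4 µM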
* marks the source's active call; other numbers are inactive results.

COC(=O)/C=C1\NC(=O)C(C)S1 (configuration not stated) was read as HSF1 inhib -6, AHR act 0, STAT3 activator 92, PolyA inh 2, Hsp70 activator 0 and PERK inhibitor 2.
CCCCCC(=O)Nc1nc(C)c(-c2csc(Nc3ccccc3OCC)n2)s1 was read as HSF1 inhib -1, AHR act 67*, STAT3 activator 103, PolyA inh -12, Hsp70 activator 0 and PERK inhibitor -1.
`Cc1ccc2c(c1)c(-c1ccccc1)nc1nncn12` gave HSF1 inhib -4, AHR act 53*, STAT3 activator 106, PolyA inh 3, Hsp70 activator 0 and PERK inhibitor 0.
For O=C(NCCS(=O)(=O)N1CCCCC1)c1ccccc1 the results were HSF1 inhib -8, AHR act 1 and PolyA inh -4.
Cc1cc(C2(c3cc(C)c(NC(=O)CN4CCOCC4)c(C)c3)CCCCC2)cc(C)c1NC(=O)CN1CCOCC1 was read as HSF1 inhib -57*, AHR act -1, STAT3 activator 104, PolyA inh 7, Hsp70 activator 0 and PERK inhibitor -1.
For CN(CC(=O)Nc1ccccc1Br)C(=O)CNC(=O)c1cccs1 the results were AHR act -1.
Cc1ccc(-c2cc(C(F)F)n3ncc(C(=O)N4CCCCC4c4cccnc4)c3n2)cc1 (configuration not stated) was read as HSF1 inhib 0, AHR act 4, STAT3 activator 90, PolyA inh -12, Hsp70 activator 0 and PERK inhibitor 0.
For O=C(Nc1nc2ccccc2[nH]1)c1cc(F)cc(F)c1 the results were HSF1 inhib 10, AHR act 16 and PolyA inh -12.
`Cc1cc(NC(=O)Cn2ccc([N+](=O)[O-])n2)no1` gave HSF1 inhib -52*, AHR act 1, STAT3 activator 97, PolyA inh 11, Hsp70 activator 0 and PERK inhibitor 1.
Cc1cc(C(=O)COC(=O)c2ccccc2O)c(C)n1CC1CCCO1 (configuration not stated) was read as AHR act -1.
CCCn1c(O)c(N=N)c2ccccc21 was read as HSF1 inhib -3, AHR act 4, STAT3 activator 112, PolyA inh -19, Hsp70 activator 0 and PERK inhibitor 1.
For COC(=O)c1ccc2nc(NC(=O)C(C)(C)C)sc2c1 the results were HSF1 inhib -55*, AHR act -3, STAT3 activator 16, PolyA inh -20, Hsp70 activator -1 and PERK inhibitor -1.
`COc1cc(N)ccc1C(=O)O` gave HSF1 inhib -60*, AHR act 1, STAT3 activator 103, PolyA inh 22, Hsp70 activator 0 and PERK inhibitor 0.
CCOc1ccccc1-c1nc(C(N)=O)c2[nH]c(=O)n(-c3ccccc3)c2n1 was read as HSF1 inhib -7, AHR act 26, STAT3 activator 112, PolyA inh 5, Hsp70 activator 0 and PERK inhibitor -1.
Screening CCc1nc(SCC(=O)NC2CC2)c2c(C)c(C)sc2n1 returned HSF1 inhib 6, AHR act 52* and PolyA inh -2.
For Cc1cc(NC(=O)c2cccc(Cl)c2)n[nH]1 the results were HSF1 inhib 12, AHR act 71* and PolyA inh 13.
Cc1cc(NCCCN2CCOCC2)n2c(nc3ccccc32)c1C#N was read as HSF1 inhib -7, AHR act 73*, STAT3 activator 93, PolyA inh 16, Hsp70 activator 0 and PERK inhibitor -1.
Screening COc1cc(SC)ccc1C(=O)NCC1CCCO1 (configuration not stated) returned HSF1 inhib -74*, AHR act 6, STAT3 activator 102, PolyA inh 8, Hsp70 activator 3 and PERK inhibitor 1.

High-throughput results: PubChem BioAssay, several laboratories
